Experimental data taken from ChEMBL document CHEMBL1139517, “Mono- and bis-thiazolium salts have potent antimalarial activity” (J Med Chem, 2005).

Assays:
[1] = Lethal dose against Plasmodium vinckei in mice (Mus musculus) after intraperitoneal administration; assay type: toxicity; conditions: in vivo, ip
[2] = Ratio of LD50 to ED50 expressed as TI; assay type: ADME; conditions: mouse
How it was run: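 Therapeutic index calculated as LD50/ED50. ED50 came from a modified 4-day suppressive test against P. vinckei petteri (279BY) in female Swiss mice, dosed ip once daily for 4 days. It is the dose giving 50% inhibition of parasite growth versus vehicle-treated controls, read the day after the last dose. LD50 came from tolerance after ip administration in mice.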

[3] = tested on: Plasmodium falciparum; experiment: In vitro inhibition of Plasmodium falciparum; assay type: functional, organism-based
How it was run: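 [³H]-hypoxanthine incorporation assay on the Nigerian strain of P. falciparum, run as described in earlier work. IC₅₀ is the concentration giving 50% inhibition of incorporation.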

[4] = tested on: Mus musculus; experiment: In vivo effective dose against Plasmodium vinckei in mice (Mus musculus) after intraperitoneal administration of the compound; assay type: functional; conditions: ip
How it was run: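 Modified Peters 4-day suppressive test in female Swiss mice infected with P. vinckei petteri (279BY). Dosing was ip, once daily for 4 days. Controls received an equal volume of vehicle. Parasite growth was assessed on the day after the last treatment. ED₅₀ is the dose giving 50% growth inhibition relative to control.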

Compound	IC50 [3] [nM]	LD50 [1] [mg/kg]	TI [2] [%]	ED50 [4] [mg/kg]
COCCc1sc[n+](CCCCCCCCCCCC[n+]2csc(CCOC)c2C)c1C.[I-].[I-]	0.65	1.2	5	0.14
Cc1c(CCO)sc[n+]1CCCCCCCC[n+]1csc(CCO)c1C	362			
CCOC(=O)Cc1c(CCCCCCCCCCCCc2sc[n+](Cc3ccccc3)c2CC(=O)OCC)sc[n+]1Cc1ccccc1	250			
c1ccc2c(c1)sc[n+]2CCCCCCCCCCCC[n+]1csc2ccccc21	2300			
COCCc1sc[n+](CCCCCCCC[n+]2csc(CCOC)c2C)c1C	87.5			
Cc1c(CCOCCCCCCOCCc2sc[n+](C)c2C)sc[n+]1C	275			
CCCCCCCCCCCC[n+]1csc(CCOC)c1C	75			
Cc1c(CCO)sc[n+]1CCCCCCCCCC[n+]1csc(CCO)c1C	34			
Cc1c(CCO)sc[n+]1CCCCCCCCCCCC[n+]1csc(CCO)c1C.[I-].[I-]	2.25	1.2	5	0.2
Cc1c(CCOCCCCCCOCCc2sc[n+](Cc3ccccc3)c2C)sc[n+]1Cc1ccccc1	36			
c1ccc(-c2csc[n+]2CCCCCCCCCCCC[n+]2cscc2-c2ccccc2)cc1	1800			
CCCCCCCCCCCC[n+]1csc(CCO)c1C	70			
CCN(CC)CCCC(C)Nc1ccnc2cc(Cl)ccc12 (stereo not drawn) [CHLOROQUINE]				1.1

The remaining compounds from weak to strong by IC50 [3], led by results:

IC50 [3] [nM]	Compound	LD50 [1] [mg/kg]	TI [2] [%]	ED50 [4] [mg/kg]
22	CCOC(=O)Cc1c(CCCCCCCCCCCCc2sc[n+](C)c2CC(=O)OCC)sc[n+]1C			
10	Cc1c(CCCl)sc[n+]1CCCCCCCCCCCC[n+]1csc(CCCl)c1C			
8.9	COCCc1sc[n+](CCCCCCCCCC[n+]2csc(CCOC)c2C)c1C			
5	COCCc1sc[n+](CCCCc2ccc(CCCC[n+]3csc(CCOC)c3C)cc2)c1C			
5	COC(=O)CCC(=O)OCCc1sc[n+](CCCCCCCCCCCC[n+]2csc(CCOC(=O)CCC(=O)OC)c2C)c1C.[I-].[I-]			3.1
4.8	Cc1c(CCOC(C)C)sc[n+]1CCCCCCCCCCCC[n+]1csc(CCOC(C)C)c1C			
3.1	CC(=O)OCCc1sc[n+](CCCCCCCCCCCC[n+]2csc(CCOC(C)=O)c2C)c1C.[I-].[I-]			0.7
3	Cc1csc[n+]1CCCCCCCCCCCC[n+]1cscc1C.[I-].[I-]			2.6
1.6	CCc1sc[n+](CCCCCCCCCCCC[n+]2csc(CC)c2C)c1C.[I-].[I-]			0.4
1.6	CCOCCc1sc[n+](CCCCCCCCCCCC[n+]2csc(CCOCC)c2C)c1C			
1.5	Cc1sc[n+](CCCCCCCCCCCC[n+]2csc(C)c2C)c1C.[I-].[I-]			1
1.1	COCCc1sc[n+](CCCCCCCCCCCCCCCC[n+]2csc(CCOC)c2C)c1C			
0.65	C[N+]1(CCCCCCCCCCCCCCCC[N+]2(C)CCCC2)CCCC1.[Br-].[Br-]			0.22
